In paper PMC4128789 (Drug Design, Development and Therapy, 2014):
Read-outs that look alike come from different tables or passages of the source.

Assays:
Assay type in all cases: cell-based
[1] = system: Human umbilical vein endothelial cell (HUVEC); test: MTT in vitro cytotoxicity assay, HUVEC; conditions: for selectivity toward the normal cell line HUVEC compared with berberine: cancer cell lines versus HUVEC
Summary of the method: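 HUVEC used at passages 1–7, grown in endothelial basal medium with 3% FBS growth supplement. Seeded at 5,000 cells/well and held 24 h at 37°C, 5% CO2. Test compound in DMSO, diluted in medium (0.1% DMSO final), given at 1.95–250 μM for 48 h. MTT added for 4 h, formazan dissolved in DMSO, absorbance read at 570 nm less 630 nm. IC50 from viability versus dose; at least triplicate, mean ± SD.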

[2] = system: SW-1990 (human pancreatic carcinoma) cells; test: MTT in vitro cytotoxicity assay, SW-1990; conditions: for IC50: read-out: IC50 (μM) SW-1990
Summary of the method: (§1)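 Cells grown in DMEM with 10% FBS, penicillin/streptomycin, 37°C, 5% CO2. Seeded at 10,000 (MCF-7), 5,000 (SW-1990) or 6,000 (SMMC-7721) per well for 24 h. Test compound in DMSO, diluted in medium (0.1% DMSO), given at 1.95–250 μM final for 48 h. MTT (5 mg/mL, 10% v/v) added for 4 h; formazan dissolved in DMSO; A570 read, 630 nm background. % inhibition calculated versus 0.1% DMSO control; IC50 from viability–dose plot; at least triplicate, mean ± SD.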

[3] = system: MCF-7 (human breast adenocarcinoma) cells; test: MTT in vitro cytotoxicity assay, MCF-7; conditions: read-out: IC50 (μM) MCF-7
Summary of the method: as §1

[4] = system: SMMC-7721 (human liver carcinoma) cells; test: MTT in vitro cytotoxicity assay, SMMC-7721; conditions: read-out: IC50 (μM) SMMC-7721
Summary of the method: as §1

[5] = MTT assay after 48 hours of drug exposure, mean ± SD

| Molecule | IC50 [2, 5] | IC50 [3, 5] | IC50 [4, 5] | also measured |
| --- | --- | --- | --- | --- |
| COc1ccc2cc3[n+](cc2c1OCCc1cn(Cc2ccc(C)cc2)nn1)CCc1cc2c(cc1-3)OCO2.[Cl-] [Compound 15, 9-O-[1-(4-methylbenzyl)-4-ethyl-1H-1,2,3-triazole] berberine chloride] | 32 ± 4.23 µM | 37.8 ± 4.66 µM | 39.4 ± 4.98 µM | selectivity toward the normal cell line HUVEC compared with berberine [1]: much better selectivity than berberine |
| COc1ccc2cc3[n+](cc2c1OCCc1cn(Cc2ccc(F)c(F)c2)nn1)CCc1cc2c(cc1-3)OCO2 [Compound 29, 9-O-[1-(3,4-difluorobenzyl)-4-ethyl-1H-1,2,3-triazole] berberine chloride] | 38.5 ± 4.65 µM | 81.2 ± 10.4 µM | 43.8 ± 5.32 µM | – |
| COc1ccc2cc3[n+](cc2c1OCCc1cn(Cc2ccc(Cl)c(Cl)c2)nn1)CCc1cc2c(cc1-3)OCO2.[Cl-] [Compound 35, 9-O-[1-(3,4-dichlorobenzyl)-4-ethyl-1H-1,2,3-triazole] berberine chloride] | 20.4 ± 2.35 µM | 30.8 ± 4.32 µM | 16.1 ± 2.92 µM | IC50 against HUVECs relative to compound 32 ([1]; ratio to compound 32 IC50): four times lower than that of 32 |
| 9-O-[1-(3-fluorobenzyl)-4-ethyl-1H-1, 2, 3-triazole] berberine chloride [Compound 6] | 62.6 ± 7.85 µM | 69.9 ± 8.73 µM | 51.5 ± 6.03 µM | – |
| 9-O-[1-(4-fluorobenzyl)-4-ethyl-1H-1, 2, 3-triazole] berberine chloride [Compound 7] | 53.6 ± 6.33 µM | 73.5 ± 10.2 µM | 54.6 ± 5.98 µM | – |
| COC(=O)c1ccc(Cn2cc(CCOc3c(OC)ccc4cc5[n+](cc34)CCc3cc4c(cc3-5)OCO4)nn2)cc1 [Compound 25, 9-O-[1-(4-methyl formatebenzyl)-4-ethyl-1H-1,2,3-triazole] berberine chloride] | 165 ± 18.9 µM | 249 ± 20.1 µM | 53.5 ± 5.84 µM | – |
| COc1ccc2cc3[n+](cc2c1OCCc1cn(Cc2cccc(C(F)(F)F)c2)nn1)CCc1cc2c(cc1-3)OCO2 [Compound 20, 9-O-[1-(3-(trifluoromethyl)benzyl-4-ethyl-1H-1,2,3-triazole]berberine chloride] | 39.3 ± 3.76 µM | 86.2 ± 10.5 µM | 32.2 ± 5.2 µM | – |
| COc1ccc2cc3[n+](cc2c1OC)CCc1cc2c(cc1-3)OCO2 [BBR, berberine, reference compound] | – | – | – | IC50 ([1]; Homo sapiens, HUVEC, 48 h, read-out: IC50 (μM) HUVEC): 18.3 ± 2.31 µM; IC50 ([2]; Homo sapiens, SW1990, 48 h): 27.6 ± 3.04 µM; inhibition at 62.5 µM ([2]; Homo sapiens, SW1990, read-out: inhibition against SW-1990 cell growth): > 50%; IC50 ([3]; Homo sapiens, MCF7, 48 h): 122 ± 11.3 µM; IC50 ([4]; Homo sapiens, SMMC-7721, 48 h): 68.1 ± 7.76 µM |
| 9-O-[1-(2-methylbenzyl)-4-ethyl-1H-1, 2, 3-triazole] berberine chloride [Compound 14] | 23.7 ± 3.47 µM | 40.8 ± 5.92 µM | 19.9 ± 2.33 µM | selectivity toward the normal cell line HUVEC compared with berberine [1]: much better selectivity than berberine |
| COc1ccc2cc3[n+](cc2c1OCCc1cn(Cc2ccc(C(F)(F)F)cc2)nn1)CCc1cc2c(cc1-3)OCO2 [Compound 21, 9-O-[1-(4-(trifluoromethyl)benzyl-4-ethyl-1H-1,2,3-triazole]berberine chloride] | 36.8 ± 3.45 µM | 68.1 ± 7.56 µM | 23.3 ± 2.63 µM | – |
| COc1ccc2cc3[n+](cc2c1OCCc1cn(Cc2ccc(F)cc2F)nn1)CCc1cc2c(cc1-3)OCO2 [Compound 27, 9-O-[1-(2,4-difluorobenzyl)-4-ethyl-1H-1,2,3-triazole] berberine chloride] | 69 ± 9.33 µM | 70.7 ± 6.45 µM | 35.9 ± 4.76 µM | – |
| COc1ccc2cc3[n+](cc2c1OCCc1cn(Cc2cc(Cl)ccc2Cl)nn1)CCc1cc2c(cc1-3)OCO2 [Compound 33, 9-O-[1-(2,5-dichlorobenzyl)-4-ethyl-1H-1,2,3-triazole] berberine chloride] | 38.6 ± 4.57 µM | 65.5 ± 7.22 µM | 24.2 ± 3.48 µM | – |
| COc1ccc2cc3[n+](cc2c1OCCc1cn(Cc2ccc(Br)cc2)nn1)CCc1cc2c(cc1-3)OCO2 [Compound 13, 9-O-[1-(4-bromobenzyl)-4-ethyl-1H-1,2,3-triazole] berberine chloride] | 30.4 ± 4.89 µM | 47.1 ± 6.93 µM | 20 ± 2.37 µM | – |
| 9-O-[1-(2-fluorobenzyl)-4-ethyl-1H-1, 2, 3-triazole] berberine chloride [Compound 5] | 64 ± 8.46 µM | 75 ± 9.35 µM | 44.5 ± 4.88 µM | – |
